Measurements of several laboratories.
Lines come from different studies, so protocols differ.
Target: Tyrosine-protein kinase Fes/Fps (FES, Homo sapiens, UniProt P07332)

COc1cc2ncnc(Nc3ccc(Oc4ccccc4)c(C)c3C)c2cc1OC  inhibition (enzyme activity, inhibitor; 1 µM): 7%
Cc1sc(C(=O)NC2COC2)cc1-n1cc(NC(=O)Nc2c(F)cccc2Cl)cn1  remaining activity (enzyme activity, inhibitor; 10 µM): 93.7%
O=C1NC(=O)c2cc(Nc3ccc(F)cc3)c(Nc3ccc(F)cc3)cc21  remaining signal (cell-free assay; 0.5 µM): 99.5%
NS(=O)(=O)c1cc(NC(=O)Cc2ccccc2)ccc1Oc1cccc(Cl)c1  remaining binding (cell-free assay, competition with immobilised ligand; 1 µM): 92%
Cc1cnc(NC2CCOCC2)nc1-n1cnc(C(=O)NC(CN)c2cc(F)cc(Cl)c2)c1 (stereo not shown)  remaining activity (enzyme activity, inhibitor, radiometric; 1 µM): 102%
c1nc2c(Nc3ccc4c(c3)OCCO4)nc(Nc3ccc4c(c3)OCCO4)nc2[nH]1  activity vs control (enzyme activity, inhibitor; 10 µM): 62%
COc1ccc2c(c1)O[C@H](c1ccc(OC)c(OC)c1)C[C@@H]2NC(=O)C1(c2ccc3c(c2)OC(F)(F)O3)CC1  remaining binding (cell-free assay, competition with immobilised ligand; 1 µM): 97%
Cc1ccc(C(=O)NCc2ccsc2)cc1C#Cc1cn(C(C)C)c2ncnc(N)c12  activity vs control (enzyme activity, inhibitor; 1 µM): 93%
COc1ccc2c(O[C@@H]3C[C@H]4C(=O)N[C@]5(C(=O)O)CC5/C=C\CCCCC[C@H](NC(=O)OC5CCCC5)C(=O)N4C3)cc(-c3csc(NC(=O)C(C)C)n3)nc2c1C (stereo partly shown)  remaining binding (cell-free assay, competition with immobilised ligand; 1 µM): 100%
COc1cc(Cl)c(C(=O)N[C@@H](CN[C@H]2CC[C@@H](N)CC2)Cc2ccc(C#N)cc2)cc1-c1ccc(CN[C@H](C)c2ccc(C)cc2)o1  remaining activity (enzyme activity, inhibitor; 1 µM): 94%
CNCc1ccc(-c2cc(-c3nc(-c4ccc(S(=O)(=O)C(C)C)cc4)cnc3N)on2)cc1  inhibition (enzyme activity, inhibitor; 0.4 µM): 0%
O=C1Nc2ccc(Cl)cc2C1=Cc1cc(Cl)c(O)c(Cl)c1  remaining signal (cell-free assay; 0.5 µM): 93.7%
CC(C)(C)c1nc2c(s1)c1nc(N)ncc1c1ccc(NS(=O)(=O)c3c(F)cccc3F)c(F)c12  remaining activity (enzyme activity, inhibitor, radiometric; 1 µM): 93%
C[C@@H]1CN(c2cc(-c3n[nH]c4ccc(OC5(C)CC5)cc34)ncn2)C[C@H](C)O1  remaining binding (cell-free assay, competition with immobilised ligand; 0.1 µM): 87%
O=C(Nc1cnn(-c2csc(C(=O)NC3COC3)c2)c1)Nc1c(F)cccc1Cl  remaining activity (enzyme activity, inhibitor; 5 µM): 87.8%
CN([C@@H]1CCc2c(CC(=O)O)c3cc(S(C)(=O)=O)ccc3n2C1)S(=O)(=O)c1ccc(F)cc1  remaining binding (cell-free assay, competition with immobilised ligand; 1 µM): 92%
Cc1ccc(NC(=O)c2ccc(CN3CCN(C)CC3)cc2)cc1Nc1nccc(-c2cncc(-c3oncc3C)c2)n1  remaining activity (enzyme activity, inhibitor; 0.5 µM): ≤ 50%
CNc1cc(Oc2cc(C(=O)Nc3cc(N4CCN(C)CC4)cc(C(F)(F)F)c3)ccc2C)ncn1  inhibition (target engagement in cells, inhibitor, chemoproteomics; Huh-7; 1 µM): -21.4%
CN(c1ccnc(CNc2nc(Nc3ccc4c(c3)CC(=O)N4)ncc2C(F)(F)F)n1)S(C)(=O)=O  remaining binding (cell-free assay, competition with immobilised ligand; 1 µM): 74%
C=CC(=O)Nc1cc(Nc2nccc(Nc3cc(Cl)c(F)cc3C(C)(C)O)n2)c(OC)cc1N1CC[C@@H](N(C)C)C1  inhibition (enzyme activity, inhibitor; 1 µM): 65%
CCC(=O)N[C@@H]1CC[C@H](C(=O)N(C)c2ccc(-c3nc4ccccc4o3)cc2)C1  remaining binding (cell-free assay, competition with immobilised ligand; 1 µM): 96%
Nc1ncnc2occ(-c3ccc(NC(=O)Nc4cc(C(F)(F)F)ccc4F)cc3)c12  remaining signal (cell-free assay, inhibitor; 20 µM): 4.1%
